Activity calls are given as the source filed them. No cut-off for these calls is given here.
Legend:
MCF7 = assay: Cytotoxicity against human MCF7 cells assessed as inhibition of cell growth incubated for 72 hrs by MTT assay; type: functional, cell-based; settings: MCF7, 72 h
PANC-1 = assay: Cytotoxicity against human PANC-1 cells assessed as inhibition of cell growth incubated for 72 hrs by MTT assay; type: functional, cell-based; settings: PANC-1, 72 h
Outline: (§1)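 Cells seeded and grown to 70–80% confluence, then exposed for 72 h to a titration series (0.2–1000 nM). Viability read by MTT relative to untreated cells, with 6 replicates per concentration. IC50 fitted with a Hill-slope model.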

MDA-MB-468 = assay: Cytotoxicity against human MDA-MB-468 cells assessed as inhibition of cell growth incubated for 72 hrs by MTT assay; type: functional, cell-based; settings: MDA-MB-468, 72 h; outline: as §1
BT-474 = assay: Cytotoxicity against human BT-474 cells assessed as inhibition of cell growth incubated for 72 hrs by MTT assay; type: functional, cell-based; settings: BT-474, 72 h; outline: as §1
LNCaP [1] = assay: Cytotoxicity against human LNCaP cells assessed as inhibition of cell growth incubated for 72 hrs by MTT assay; type: functional, cell-based; outline: as §1
LNCaP [2] = assay: Antitumor activity against human LNCaP cells xenografted in SCID mouse assessed as reduction in tumor growth at 10 mg/kg,ip administration measured after 1 week; type: functional, organism-based; settings: time 1.0 weeks
Outline: (§2)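 LNCaP cells (1×10^7) injected subcutaneously on both flanks of male SCID mice. From 4 weeks post-inoculation, 10 mg/kg ip daily for 4 weeks or vehicle (n = 10 vs 11). Caliper tumor size measured weekly (length × width²/2); survival endpoint at tumor diameter 3 cm.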

LNCaP [3] = assay: Antitumor activity against human LNCaP cells xenografted in SCID mouse assessed as reduction in tumor growth at 10 mg/kg,ip administration measured after 4 weeks; type: functional; parameters: scale not given: the % may be the effect or the level left
Outline: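 Male SCID mice received 1×10^7 LNCaP cells subcutaneously under the back skin on both sides. Daily i.p. dosing at 10 mg/kg or vehicle began 4 weeks after inoculation and ran for 4 weeks. Tumor length and width were measured weekly, and size was calculated as length × width × width/2.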

LNCaP [4] = assay: Antitumor activity against human LNCaP cells xenografted in SCID mouse assessed as increase in mouse survival at 10 mg/kg,ip administration measured after 4 weeks; type: functional, organism-based; outline: as §2
LNCaP [5] = assay: Antitumor activity against human LNCaP cells xenografted in SCID mouse assessed as reduction in Ki67 expression at 10 mg/kg,ip administration measured after 4 weeks by immunohistochemical analysis; type: functional, organism-based
Outline: (§3)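 LNCaP subcutaneous xenograft tumors in SCID mice, collected at the end of 4 weeks of 10 mg/kg ip daily dosing or vehicle. IHC for Ki67 and cleaved caspase 3 run on eight tumors from eight mice, at least five fields each; positive cells counted; mean ± SEM reported.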

LNCaP [6] = assay: Antitumor activity against human LNCaP cells xenografted in SCID mouse assessed as increase in cleaved caspase-3 expression at 10 mg/kg,ip administration measured after 4 weeks by immunohistochemical analysis; type: functional, organism-based; outline: as §3
LNCaP [7] = assay: Antitumor activity against human LNCaP cells xenografted in SCID mouse assessed as increase in positive cells of cleaved caspase-3 at 10 mg/kg,ip administration measured after 4 weeks by immunohistochemical analysis; type: functional; outline: as §3
LNCaP [8] = assay: Antitumor activity against human LNCaP cells xenografted in SCID mouse assessed as reduction in microvascular density at 10 mg/kg,ip administration measured after 4 weeks by immunohistochemical analysis relative to control; type: functional; parameters: scale not given: the % may be the effect or the level left
Outline: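 LNCaP xenografts were grown subcutaneously on both flanks of male SCID mice and treated i.p. at 10 mg/kg once daily for 4 weeks, starting 4 weeks after inoculation, with a vehicle control. Tumors were collected at the end of treatment for CD31 immunohistochemistry. Microvascular structures were counted in at least five areas per tumor, using eight tumors from eight mice. Data are mean ± SEM.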

MDA-PCa-118b [9] = assay: Antitumor activity against patient derived MDA-PCa-118b cells xenografted in SCID mouse assessed as reduction in bone metastasis at 10 mg/kg,ip administration measured after 4 weeks by X-ray imaging analysis; type: functional, organism-based; settings: Homo sapiens
Outline: (§4)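 AR-PDX 118b cells (1×10^5) injected via intra-femoral artery in male SCID mice (8–9 weeks). After 2 weeks, 10 mg/kg/day ip or vehicle for 4 weeks (n = 9/group). X-ray imaging every two weeks. At the end, femurs CT-scanned (5 per group) with 3D-reconstruction tumor size, and H&E histology used for tumor/femur area ratio.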

MDA-PCa-118b [10] = assay: Antitumor activity against patient derived MDA-PCa-118b cells xenografted in SCID mouse assessed as reduction in bone damage at 10 mg/kg,ip administration measured after 4 weeks by X-ray imaging analysis; type: functional, organism-based; settings: Homo sapiens; outline: as §4
MDA-PCa-118b [11] = assay: Antitumor activity against patient derived MDA-PCa-118b cells xenografted in SCID mouse assessed as reduction in tumor burden in femur at 10 mg/kg,ip administration measured after 4 weeks by CT imaging analysis; type: functional, organism-based; settings: Homo sapiens; outline: as §4
MDA-PCa-118b [12] = assay: Antitumor activity against patient derived MDA-PCa-118b cells xenografted in SCID mouse assessed as reduction in tumor burden in femur at 10 mg/kg,ip administration measured after 4 weeks by hematoxylin and eosin staining based analysis; type: functional, organism-based; settings: Homo sapiens; outline: as §4
[13] = Antitumor activity against patient derived MDA-PCa-118b cells xenografted in SCID mouse assessed as reduction in femur volume at 10 mg/kg,ip administration measured after 4 weeks by CT imaging analysis; type: functional, Homo sapiens; parameters: scale not given: the % may be the effect or the level left; outline: as §4
[14] = Antitumor activity against patient derived MDA-PCa-118b cells xenografted in SCID mouse assessed as reduction in ratio of tumor area to femur area at 10 mg/kg,ip administration measured after 4 weeks by CT imaging analysis; type: functional, Homo sapiens; parameters: scale not given: the % may be the effect or the level left; outline: as §4

SMILES: C/C(=N\N=c1/[nH]c2cc(F)c(F)cc2n1C)c1ncccn1
- IC50 (MCF7): 3.3 nM
- IC50 (PANC-1): 8 nM
- IC50 (MDA-MB-468): 32 nM
- IC50 (BT-474): 1 nM
- IC50 (LNCaP [1]): 11 nM
- Activity (LNCaP [2]): Active
- Activity (LNCaP [3]): >65%
- Activity (LNCaP [4]): Active
- Activity (LNCaP [5]): Active
- Activity (LNCaP [6]): Active
- Activity (LNCaP [7]): 10%
- Activity (LNCaP [8]): >50%
- Activity (MDA-PCa-118b [9]): Active
- Activity (MDA-PCa-118b [10]): Active
- Activity (MDA-PCa-118b [11]): Active
- Activity (MDA-PCa-118b [12]): Active
- Activity [13]: >55%
- Activity [14]: >50%

— ChEMBL document CHEMBL5543124, “Lead Compound Development of SRC-3 Inhibitors with Improved Pharmacokinetic Properties and Anticancer Efficacy” (J Med Chem, 2024)
